Experimental data taken from ChEMBL document CHEMBL1152538, “Synthesis and biological evaluation of asymmetric gramicidin S analogues containing modified D-phenylalanine residues” (Bioorg Med Chem, 2009).
Values after ≈ are worked out from the molar mass of the structure shown. *1 amine or outer side, *2 acyl side, *3 side chain or, on linkers, in order; H or OH if unused. Where a SMILES comes first, the peptide text is derived from it. [ ]: non-standard residue; d: D form. The star is where a group is joined. X4 = O=C([C@H](Cc1ccc(N(Cc2ccccc2)Cc2ccccc2)cc1)N[*:1])[*:2]; Phe(4-NO2) = N[C@@H](Cc1ccc([N+](=O)[O-])cc1)C(=O)O; X3 = O=C([C@H](Cc1ccc(NCc2ccccc2)cc1)N[*:1])[*:2]; Diphenylacetyl = O=C(C(c1ccccc1)c1ccccc1)*; X5 = O=C(C(c1ccccc1)(c1ccccc1)c1ccccc1)*; Phe(4-NH2) = Nc1ccc(C[C@H](N)C(=O)O)cc1; X1 = O=C(C1C2CC3CC(C2)CC1C3)*; Isobutyryl = CC(C)C(=O)*; Orn = NCCC[C@H](N)C(=O)O; Propionyl = CCC(=O)*

How the values were obtained:
Staphylococcus aureus [1] = test: Antibacterial activity against Staphylococcus aureus 7388 after 24 to 96 hrs by well microplate assay; assay type: functional
Outline: (§1)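 Strains were kept at -70 °C, grown at 30 °C on sheep-blood Columbia agar, and suspended in saline to OD595 0.1, then diluted 10×. Inoculum was added at 2 µL per 100 µL Nutrient Broth with yeast extract (2 g/400 mL). Peptide stocks were 4 g/L in ethanol, diluted to 1000 mg/L in water, then twofold in broth (64–1 mg/L). Plates were held at 30 °C for 24–96 h. MIC was the lowest concentration inhibiting growth.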

[2] = test system: coagulase-negative Staphylococcus; test: Antibacterial activity against coagulase-negative Staphylococcus CNS 7368 after 24 to 96 hrs by well microplate assay
[3] = test system: coagulase-negative Staphylococcus; test: Antibacterial activity against coagulase-negative Staphylococcus CNS 5277 after 24 to 96 hrs by well microplate assay
[4] = Cytotoxicity against human erythrocytes assessed as hemolysis at 1.5 mM after 4 hrs by twofold dilution assay; assay type: cell-based; details: erythrocyte, 1500 µM
Streptococcus mitis [5] = test: Antibacterial activity against Streptococcus mitis ATCC 33399 after 24 to 96 hrs by well microplate assay; assay type: functional; outline: as §1
Streptococcus mitis [6] = test: Antibacterial activity against Streptococcus mitis BMS after 24 to 96 hrs by well microplate assay; assay type: functional; outline: as §1
Enterococcus faecalis = test: Antibacterial activity against Enterococcus faecalis 1131 after 24 to 96 hrs by well microplate assay; assay type: functional; outline: as §1
[7] = test system: coagulase-negative Staphylococcus; test: Antibacterial activity against coagulase-negative Staphylococcus CNS 5115 after 24 to 96 hrs by well microplate assay
Staphylococcus aureus [8] = test: Antibacterial activity against Staphylococcus aureus 7323 after 24 to 96 hrs by well microplate assay; assay type: functional; outline: as §1
Pseudomonas aeruginosa [9] = test: Antibacterial activity against Pseudomonas aeruginosa ATCC 19582 after 24 to 96 hrs by well microplate assay; assay type: functional; outline: as §1
Escherichia coli = test: Antibacterial activity against Escherichia coli ATCC 25922 after 24 to 96 hrs by well microplate assay; assay type: functional; outline: as §1
Pseudomonas aeruginosa [10] = test: Antibacterial activity against Pseudomonas aeruginosa AK1 after 24 to 96 hrs by well microplate assay; assay type: functional; outline: as §1

MIC (Staphylococcus aureus [1]) [µg/mL] | MIC [2] [µg/mL] | MIC [3] [µg/mL] | MIC (Streptococcus mitis [5]) [µg/mL] | MIC (Streptococcus mitis [6]) [µg/mL] | MIC (Enterococcus faecalis) [µg/mL] | MIC [7] [µg/mL] | MIC (Staphylococcus aureus [8]) [µg/mL] | MIC (Pseudomonas aeruginosa [9]) [µg/mL] | MIC (Escherichia coli) [µg/mL] | MIC (Pseudomonas aeruginosa [10]) [µg/mL] | Compound | Activity [4]
16 (≈ 13.3 µM) | 32 (≈ 26.7 µM) | 16 (≈ 13.3 µM) | 16 (≈ 13.3 µM) | 8 (≈ 6.67 µM) | 64 (≈ 53.4 µM) | 32 (≈ 26.7 µM) | 64 (≈ 53.4 µM) | > 64 | 64 (≈ 53.4 µM) | > 64 | CC(=O)Nc1ccc(C[C@@H]2NC(=O)[C@H](CC(C)C)NC(=O)[C@H](CCCN)NC(=O)[C@H](C(C)C)NC(=O)[C@@H]3CCCN3C(=O)[C@H](Cc3ccccc3)NC(=O)[C@H](CC(C)C)NC(=O)[C@H](CCCN)NC(=O)[C@H](C(C)C)NC(=O)[C@@H]3CCCN3C2=O)cc1 (cyclo(FPV[Orn]L[Phe(4-NH2)](Ac)PV[Orn]L)) | Non-toxic
16 (≈ 13 µM) | 16 (≈ 13 µM) | 16 (≈ 13 µM) | 32 (≈ 26.1 µM) | 8 (≈ 6.52 µM) | 16 (≈ 13 µM) | 16 (≈ 13 µM) | 32 (≈ 26.1 µM) | > 64 | 32 (≈ 26.1 µM) | > 64 | CC(C)C[C@@H]1NC(=O)[C@H](CCCN)NC(=O)[C@H](C(C)C)NC(=O)[C@@H]2CCCN2C(=O)[C@H](Cc2ccccc2)NC(=O)[C@H](CC(C)C)NC(=O)[C@H](CCCN)NC(=O)[C@H](C(C)C)NC(=O)[C@@H]2CCCN2C(=O)[C@H](Cc2ccc(NC(=O)C(C)C)cc2)NC1=O (cyclo(FPV[Orn]L[Phe(4-NH2)](Isobutyryl)PV[Orn]L)) | –
16 (≈ 13.2 µM) | 8 (≈ 6.6 µM) | 8 (≈ 6.6 µM) | 16 (≈ 13.2 µM) | 8 (≈ 6.6 µM) | 32 (≈ 26.4 µM) | 16 (≈ 13.2 µM) | 32 (≈ 26.4 µM) | > 64 | 64 (≈ 52.8 µM) | > 64 | CCC(=O)Nc1ccc(C[C@@H]2NC(=O)[C@H](CC(C)C)NC(=O)[C@H](CCCN)NC(=O)[C@H](C(C)C)NC(=O)[C@@H]3CCCN3C(=O)[C@H](Cc3ccccc3)NC(=O)[C@H](CC(C)C)NC(=O)[C@H](CCCN)NC(=O)[C@H](C(C)C)NC(=O)[C@@H]3CCCN3C2=O)cc1 (cyclo(FPV[Orn]L[Phe(4-NH2)](Propionyl)PV[Orn]L)) | –
16 (≈ 13.8 µM) | 16 (≈ 13.8 µM) | 16 (≈ 13.8 µM) | 32 (≈ 27.7 µM) | 8 (≈ 6.92 µM) | 64 (≈ 55.3 µM) | 32 (≈ 27.7 µM) | 32 (≈ 27.7 µM) | > 64 | 64 (≈ 55.3 µM) | > 64 | CC(C)C[C@@H]1NC(=O)[C@H](CCCN)NC(=O)[C@H](C(C)C)NC(=O)[C@@H]2CCCN2C(=O)[C@H](Cc2ccccc2)NC(=O)[C@H](CC(C)C)NC(=O)[C@H](CCCN)NC(=O)[C@H](C(C)C)NC(=O)[C@@H]2CCCN2C(=O)[C@H](Cc2ccc(N)cc2)NC1=O (cyclo(FPV[Orn]L[Phe(4-NH2)]PV[Orn]L)) | –
16 (≈ 13.5 µM) | 16 (≈ 13.5 µM) | 16 (≈ 13.5 µM) | 32 (≈ 27 µM) | 32 (≈ 27 µM) | 32 (≈ 27 µM) | 16 (≈ 13.5 µM) | 16 (≈ 13.5 µM) | > 64 | 64 (≈ 53.9 µM) | > 64 | CC(C)C[C@@H]1NC(=O)[C@H](CCCN)NC(=O)[C@H](C(C)C)NC(=O)[C@@H]2CCCN2C(=O)[C@H](Cc2ccccc2)NC(=O)[C@H](CC(C)C)NC(=O)[C@H](CCCN)NC(=O)[C@H](C(C)C)NC(=O)[C@@H]2CCCN2C(=O)[C@H](Cc2ccc([N+](=O)[O-])cc2)NC1=O (cyclo(FPV[Orn]L[Phe(4-NO2)]PV[Orn]L)) | –

Second part, the compound before the results:

Compound | MIC (Staphylococcus aureus [1]) [µg/mL] | MIC [2] [µg/mL] | MIC [3] [µg/mL] | MIC (Streptococcus mitis [5]) [µg/mL] | MIC (Streptococcus mitis [6]) [µg/mL] | MIC (Enterococcus faecalis) [µg/mL] | MIC [7] [µg/mL] | MIC (Staphylococcus aureus [8]) [µg/mL] | MIC (Pseudomonas aeruginosa [9]) [µg/mL] | MIC (Escherichia coli) [µg/mL] | MIC (Pseudomonas aeruginosa [10]) [µg/mL] | Activity [4]
CC(C)C[C@@H]1NC(=O)[C@H](CCCN)NC(=O)[C@H](C(C)C)NC(=O)[C@@H]2CCCN2C(=O)[C@H](Cc2ccccc2)NC(=O)[C@H](CC(C)C)NC(=O)[C@H](CCCN)NC(=O)[C@H](C(C)C)NC(=O)[C@@H]2CCCN2C(=O)[C@H](Cc2ccc(NC(=O)C(c3ccccc3)c3ccccc3)cc2)NC1=O (cyclo(FPV[Orn]L[Phe(4-NH2)](Diphenylacetyl)PV[Orn]L)) | 32 (≈ 23.7 µM) | 8 (≈ 5.92 µM) | 64 (≈ 47.4 µM) | > 64 | 16 (≈ 11.8 µM) | 16 (≈ 11.8 µM) | > 64 | 16 (≈ 11.8 µM) | > 64 | > 64 | > 64 | –
CC(C)C[C@@H]1NC(=O)[C@H](CCCN)NC(=O)[C@H](C(C)C)NC(=O)[C@@H]2CCCN2C(=O)[C@H](Cc2ccccc2)NC(=O)[C@H](CC(C)C)NC(=O)[C@H](CCCN)NC(=O)[C@H](C(C)C)NC(=O)[C@@H]2CCCN2C(=O)[C@H](Cc2ccc(NC(=O)C3C4CC5CC(C4)CC3C5)cc2)NC1=O (some centres not stated) (cyclo(FPV[Orn]L[Phe(4-NH2)](X1)PV[Orn]L)) | 8 (≈ 6.07 µM) | 8 (≈ 6.07 µM) | 16 (≈ 12.1 µM) | 16 (≈ 12.1 µM) | 8 (≈ 6.07 µM) | 64 (≈ 48.5 µM) | 8 (≈ 6.07 µM) | 8 (≈ 6.07 µM) | > 64 | > 64 | > 64 | Non-toxic
CC(C)C[C@@H]1NC(=O)[C@H](CCCN)NC(=O)[C@H](C(C)C)NC(=O)[C@@H]2CCCN2C(=O)[C@H](Cc2ccccc2)NC(=O)[C@H](CC(C)C)NC(=O)[C@H](CCCN)NC(=O)[C@H](C(C)C)NC(=O)[C@@H]2CCCN2C(=O)[C@H](Cc2ccc(NC(=O)C(c3ccccc3)(c3ccccc3)c3ccccc3)cc2)NC1=O (cyclo(FPV[Orn]L[Phe(4-NH2)](X5)PV[Orn]L)) | > 64 | > 64 | > 64 | > 64 | 64 (≈ 44.9 µM) | > 64 | > 64 | > 64 | > 64 | > 64 | > 64 | –
CC(C)C[C@@H]1NC(=O)[C@H](CCCN)NC(=O)[C@H](C(C)C)NC(=O)[C@@H]2CCCN2C(=O)[C@H](Cc2ccccc2)NC(=O)[C@H](CC(C)C)NC(=O)[C@H](CCCN)NC(=O)[C@H](C(C)C)NC(=O)[C@@H]2CCCN2C(=O)[C@H](Cc2ccc(NCc3ccccc3)cc2)NC1=O (cyclo(FPV[Orn]L[X3]PV[Orn]L)) | 64 (≈ 51.3 µM) | 64 (≈ 51.3 µM) | 64 (≈ 51.3 µM) | 64 (≈ 51.3 µM) | 64 (≈ 51.3 µM) | > 64 | > 64 | > 64 | > 64 | > 64 | > 64 | –
CC(C)C[C@@H]1NC(=O)[C@H](CCCN)NC(=O)[C@H](C(C)C)NC(=O)[C@@H]2CCCN2C(=O)[C@H](Cc2ccccc2)NC(=O)[C@H](CC(C)C)NC(=O)[C@H](CCCN)NC(=O)[C@H](C(C)C)NC(=O)[C@@H]2CCCN2C(=O)[C@H](Cc2ccc(N(Cc3ccccc3)Cc3ccccc3)cc2)NC1=O (cyclo(FPV[Orn]L[X4]PV[Orn]L)) | > 64 | 64 (≈ 47.9 µM) | 64 (≈ 47.9 µM) | 64 (≈ 47.9 µM) | 64 (≈ 47.9 µM) | > 64 | > 64 | > 64 | > 64 | > 64 | > 64 | –
